Data published in ChEMBL document CHEMBL1124346 (J Med Chem, 1989).

Key:
D(2) dopamine receptor [1] = target: T1, D(2) dopamine receptor (Rattus norvegicus, UniProt P61169); experiment: Binding activity against Dopamine receptor D2 in rat brain, using [3H]spiperone as the radioligand; format: tissue-based
How it was run: (§1)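 Rat striatal membranes; [3H]spiperone 0.95–1.4 nM final, with 40 nM ketanserin in all tubes to mask 5HT-2 sites. Buffer 50 mM Tris-HCl pH 7.4 with 120 mM NaCl, 5 mM KCl, 2 mM CaCl2, 1 mM MgCl2; 37 °C.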

D(1A) dopamine receptor [2] = target: T2, D(1A) dopamine receptor (Rattus norvegicus, UniProt P18901); experiment: Binding activity against dopamine D1 receptor in rat brain, using [3H]SCH-23390 as the radioligand; format: tissue-based
How it was run: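 Rat striatum homogenized in 50 mM Tris-HCl pH 7.4 with 5 mM MgSO4, washed and resuspended in 200 vol. Incubated with [3H]SCH 23390 0.45–0.76 nM final, 37 °C, 30 min; nonspecific binding with 1 μM SCH 23390.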

[3] = target: Muscarinic acetylcholine receptor; experiment: Binding activity against muscarinic receptor in rat brain using [3H]QNB as the radioligand; format: tissue-based
D(2) dopamine receptor [4] = target: T1, D(2) dopamine receptor; experiment: Binding activity against dopamine receptor D2 in rat brain, using [3H]spiperone as the radioligand; format: tissue-based; how it was run: as §1
D(1A) dopamine receptor [5] = target: T2, D(1A) dopamine receptor; experiment: Binding activity against Dopamine receptor D1 in rat brain, using [3H]SCH-23390 as the radioligand; format: tissue-based
[6] = target: Muscarinic acetylcholine receptor; experiment: Binding activity against muscarinic acetylcholine receptor in rat brain using [3H]QNB as the radioligand; format: tissue-based
D(2) dopamine receptor [7] = target: T1, D(2) dopamine receptor; experiment: Binding activity against dopamine D2 receptor in rat brain, using [3H]spiperone as the radioligand

T1 sequence (P61169 whole entry): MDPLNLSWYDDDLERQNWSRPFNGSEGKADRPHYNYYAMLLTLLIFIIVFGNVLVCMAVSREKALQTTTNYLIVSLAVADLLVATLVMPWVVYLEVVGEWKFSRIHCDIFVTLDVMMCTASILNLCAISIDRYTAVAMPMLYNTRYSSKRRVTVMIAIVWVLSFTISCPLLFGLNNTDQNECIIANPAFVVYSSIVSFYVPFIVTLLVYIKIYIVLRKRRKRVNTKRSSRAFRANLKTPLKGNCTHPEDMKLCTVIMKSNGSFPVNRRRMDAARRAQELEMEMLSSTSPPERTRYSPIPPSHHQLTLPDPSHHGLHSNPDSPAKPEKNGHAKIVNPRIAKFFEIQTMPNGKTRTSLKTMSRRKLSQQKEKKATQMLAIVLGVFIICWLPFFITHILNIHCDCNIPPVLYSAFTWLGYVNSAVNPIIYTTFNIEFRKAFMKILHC
T2 sequence (P18901 whole entry): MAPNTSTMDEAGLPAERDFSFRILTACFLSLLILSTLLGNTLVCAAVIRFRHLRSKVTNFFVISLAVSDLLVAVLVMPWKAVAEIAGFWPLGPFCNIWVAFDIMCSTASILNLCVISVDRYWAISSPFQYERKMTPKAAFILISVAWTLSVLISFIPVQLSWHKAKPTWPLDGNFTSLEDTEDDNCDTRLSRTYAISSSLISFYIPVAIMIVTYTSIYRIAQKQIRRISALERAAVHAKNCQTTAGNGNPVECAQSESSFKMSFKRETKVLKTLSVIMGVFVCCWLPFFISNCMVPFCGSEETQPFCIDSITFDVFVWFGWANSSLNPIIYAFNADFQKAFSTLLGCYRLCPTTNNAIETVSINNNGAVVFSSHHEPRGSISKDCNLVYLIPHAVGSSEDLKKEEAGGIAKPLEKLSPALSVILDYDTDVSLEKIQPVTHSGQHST

IC50 (D(2) dopamine receptor [1]) [µM]	IC50 (D(1A) dopamine receptor [2]) [µM]	IC50 [3] [µM]	IC50 (D(2) dopamine receptor [4]) [µM]	IC50 (D(1A) dopamine receptor [5]) [µM]	IC50 [6] [µM]	IC50 (D(2) dopamine receptor [7]) [µM]	Compound
0.218	0.063	0.055	–	–	–	–	CN1CCN(C2=Nc3ccccc3Nc3ccc(Cl)cc32)CC1 [ISOCLOZAPINE]
–	–	–	2.65	0.074	1.02	–	CC1c2ccccc2C=C(N2CCN(C)CC2)c2ccccc21 (stereo unspecified)
–	0.895	–	–	–	–	> 10	CN1CCN(C2=Nc3ccccc3Nc3ccccc32)CC1
–	–	–	6.97	0.305	2.6	–	C/C=C1/c2ccccc2C=C(N2CCN(C)CC2)c2ccccc21
